# Columns and labels:
# Aspergillus fumigatus [1] = assay: Antifungal activity against Aspergillus fumigatus NCIM 902 after 3 to 4 days by disc diffusion method; assay type: functional
# Talaromyces marneffei [2] = assay: Antifungal activity against Penicillium marneffei after 3 to 4 days by disc diffusion method; assay type: functional
# [3] = system: Trichophyton mentagrophytes; assay: Antifungal activity against Trichophyton mentagrophytes after 3 to 4 days by disc diffusion method; assay type: functional
# Aspergillus flavus [4] = assay: Antifungal activity against Aspergillus flavus NCIM 524 after 3 to 4 days; assay type: functional
# Aspergillus flavus [5] = assay: Antifungal activity against Aspergillus flavus NCIM 524 after 3 to 4 days by serial plate dilution method
# [6] = system: Trichophyton mentagrophytes; assay: Antifungal activity against Trichophyton mentagrophytes after 3 to 4 days; assay type: functional
# In short: (§1)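 Compounds were dissolved in DMSO and tested by serial plate dilution. Activity was read as the diameter of the inhibition zone, with ciclopiroxolamine as the reference standard. Penicillium marneffei and Trichophyton mentagrophytes were recultured isolates.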
# Talaromyces marneffei [7] = assay: Antifungal activity against Penicillium marneffei after 3 to 4 days; assay type: functional
# Aspergillus fumigatus [8] = assay: Antifungal activity against Aspergillus fumigatus NCIM 902 after 3 to 4 days; assay type: functional; in short: as §1
# HCT-116 = assay: Cytotoxicity against human HCT116 cells at 10 uM after 48 hrs by WST-1 assay; assay type: functional
# In short: (§2)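 Cells from ATCC were grown in DMEM with 10% heat-inactivated FBS at 37 °C in 5% CO2. Log-phase cells were seeded at 5 × 10^3 per well and left to recover overnight. They were then exposed to a range of compound concentrations for 48 h, with 0.2% DMSO as the vehicle control. CCK-8 (WST) reagent was added for 2 h and absorbance was measured.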
# PANC-1 = assay: Cytotoxicity against human PANC1 cells at 10 uM after 48 hrs by WST-1 assay; assay type: functional
# In short: (§3)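 Cells from ATCC, grown in DMEM with 10% heat-inactivated FBS at 37 °C in humidified 5% CO2. Log-phase cells seeded at 5 × 10^3 cells/well and left to recover overnight, then exposed to varying compound concentrations for 48 h. Controls received medium with 0.2% DMSO vehicle. CCK-8 ([…]) reagent added at 5 µL/well for 2 h, then absorbance read.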
# ACHN = assay: Cytotoxicity against human ACHN cells at 10 uM after 48 hrs by WST-1 assay; assay type: functional; in short: as §2
# Calu-1 = assay: Cytotoxicity against human Calu1 cells at 10 uM after 48 hrs by WST-1 assay; assay type: functional; in short: as §2
# NCI-H460 = assay: Cytotoxicity against human NCI-H460 cells at 10 uM after 48 hrs by WST-1 assay; assay type: functional; in short: as §3
# Klebsiella pneumoniae [9] = assay: Antibacterial activity against Klebsiella pneumoniae after 24 hrs by disc diffusion method; assay type: functional
# In short: (§4)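 Disc diffusion susceptibility test. The Klebsiella pneumoniae strain was a recultured isolate, not an ATCC stock.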
# Pseudomonas aeruginosa [10] = assay: Antibacterial activity against Pseudomonas aeruginosa ATCC 27853 after 24 hrs by disc diffusion method; assay type: functional; in short: as §4
# Klebsiella pneumoniae [11] = assay: Antibacterial activity against Klebsiella pneumoniae after 24 hrs; assay type: functional
# Escherichia coli [12] = assay: Antibacterial activity against Escherichia coli ATCC 25922 after 24 hrs; assay type: functional; settings: ATCC 25922, 24 h
# Escherichia coli [13] = assay: Antibacterial activity against Escherichia coli ATCC 25922 after 24 hrs by disc diffusion method; assay type: functional; in short: as §4
# Pseudomonas aeruginosa [14] = assay: Antibacterial activity against Pseudomonas aeruginosa ATCC 27853 after 24 hrs; assay type: functional; settings: ATCC 27853, 24 h
# Staphylococcus aureus [15] = assay: Antibacterial activity against Staphylococcus aureus ATCC 25923 after 24 hrs by disc diffusion method; assay type: functional; in short: as §4
# Staphylococcus aureus [16] = assay: Antibacterial activity against Staphylococcus aureus ATCC 25923 after 24 hrs; assay type: functional; settings: ATCC 25923, 24 h
SMILES,Activity (HCT-116) [%],Activity (PANC-1) [%],Activity (ACHN) [%],Activity (Calu-1) [%],Activity (NCI-H460) [%],other results
Cc1cc(C2CCCCC2)n(O)c(=O)c1.NCCO [CICLOPIROX OLAMINE],,,,,,inhibition zone (IZ) (Aspergillus fumigatus [1]): 26 mm; inhibition zone (IZ) (Talaromyces marneffei [2]): 23 mm; inhibition zone (IZ) [3]: 27 mm; MIC (Aspergillus flavus [4]): 3.12 µg/mL; inhibition zone (IZ) (Aspergillus flavus [5]): 27 mm; MIC [6]: 3.12 µg/mL; MIC (Talaromyces marneffei [7]): 6.25 µg/mL; MIC (Aspergillus fumigatus [8]): 6.25 µg/mL
CCOC(=O)CC(=O)c1cnc2ccccc2c1,28,26,20,23,20,
CCOC(=O)CC(=O)c1ncccn1,23,37,10,17,20,inhibition zone (IZ) (Aspergillus fumigatus [1]): 25 mm; inhibition zone (IZ) (Klebsiella pneumoniae [9]): 23 mm; inhibition zone (IZ) (Pseudomonas aeruginosa [10]): 22 mm; inhibition zone (IZ) (Talaromyces marneffei [2]): 17 mm; MIC (Klebsiella pneumoniae [11]): 6.25 µg/mL; MIC (Escherichia coli [12]): 6.25 µg/mL; inhibition zone (IZ) [3]: 18 mm; MIC (Aspergillus flavus [4]): 12.5 µg/mL; inhibition zone (IZ) (Escherichia coli [13]): 24 mm; inhibition zone (IZ) (Aspergillus flavus [5]): 22 mm; MIC (Pseudomonas aeruginosa [14]): 6.25 µg/mL; inhibition zone (IZ) (Staphylococcus aureus [15]): 22 mm; MIC [6]: 12.5 µg/mL; MIC (Staphylococcus aureus [16]): 6.25 µg/mL; MIC (Talaromyces marneffei [7]): 12.5 µg/mL; MIC (Aspergillus fumigatus [8]): 12.5 µg/mL
CCOC(=O)CC(=O)c1cnc(Cl)cn1,40,14,30,31,34,inhibition zone (IZ) (Aspergillus fumigatus [1]): 26 mm; inhibition zone (IZ) (Klebsiella pneumoniae [9]): 20 mm; inhibition zone (IZ) (Pseudomonas aeruginosa [10]): 21 mm; inhibition zone (IZ) (Talaromyces marneffei [2]): 24 mm; MIC (Klebsiella pneumoniae [11]): 6.25 µg/mL; MIC (Escherichia coli [12]): 6.25 µg/mL; inhibition zone (IZ) [3]: 25 mm; MIC (Aspergillus flavus [4]): 6.25 µg/mL; inhibition zone (IZ) (Escherichia coli [13]): 24 mm; inhibition zone (IZ) (Aspergillus flavus [5]): 22 mm; MIC (Pseudomonas aeruginosa [14]): 6.25 µg/mL; inhibition zone (IZ) (Staphylococcus aureus [15]): 23 mm; MIC [6]: 6.25 µg/mL; MIC (Staphylococcus aureus [16]): 6.25 µg/mL; MIC (Talaromyces marneffei [7]): 6.25 µg/mL; MIC (Aspergillus fumigatus [8]): 6.25 µg/mL
CCOC(=O)CC(=O)c1sc(Cl)nc1C,48,29,37,32,24,
CCOC(=O)CC(=O)c1ccncc1,39,10,31,12,10,
CCOC(=O)CC(=O)c1nccn1CCOC,28,26,21,24,14,
CCOC(=O)CC(=O)c1ccccn1,21,27,25,22,36,
CCOC(=O)CC(=O)c1cccnc1,30,35,30,30,19,
CCOC(=O)CC(=O)c1nccn1C,11,35,30,30,14,
CCOC(=O)CC(=O)c1ccncn1,20,35,15,12,13,
CCOC(=O)C(C)C(=O)c1nccc2ccccc12 (stereo not drawn),24,30,25,20,19,
O=C(O)c1cn(C2CC2)c2cc(N3CCNCC3)c(F)cc2c1=O [CIPROFLOXACIN],,,,,,inhibition zone (IZ) (Klebsiella pneumoniae [9]): 23 mm; inhibition zone (IZ) (Pseudomonas aeruginosa [10]): 28 mm; MIC (Klebsiella pneumoniae [11]): 6.25 µg/mL; MIC (Escherichia coli [12]): 6.25 µg/mL; inhibition zone (IZ) (Escherichia coli [13]): 32 mm; MIC (Pseudomonas aeruginosa [14]): 6.25 µg/mL; inhibition zone (IZ) (Staphylococcus aureus [15]): 23 mm; MIC (Staphylococcus aureus [16]): 6.25 µg/mL
CCOC(=O)CC(=O)c1cn(C(=O)OC(C)(C)C)c2ccccc12,33,23,30,20,39,
CCOC(=O)CC(=O)c1cnccn1,30,27,34,16,20,

# — ChEMBL document CHEMBL2034859, “Simple, fast and efficient synthesis of β-keto esters from the esters of heteroaryl compounds, its antimicrobial study and cytotoxicity towards various cancer cell lines” (Bioorg Med Chem Lett, 2012)
